Measured values as given in ChEMBL document CHEMBL3860038, “Discovery of (R,E)-N-(7-Chloro-1-(1-[4-(dimethylamino)but-2-enoyl]azepan-3-yl)-1H-benzo[d]imidazol-2-yl)-2-methylisonicotinamide (EGF816), a Novel, Potent, and WT Sparing Covalent Inhibitor of Oncogenic (L858R, ex19del) and Resistant (T790M) EGFR Mutants for the Treatment of EGFR Mutant …” (J Med Chem, 2016).
Values belong to the molecule of their own block, whether it stands above or below them.

Tests used:
[1] = Drug metabolism in rat liver microsomes assessed as oxidation at acrylate groups; assay type: ADME
[2] = Clearance in balb/c mouse at 5 mg/kg, iv by liquid chromatography-tandem mass spectrometry; assay type: ADME, organism-based; details: in vivo
Summary of the method: (§1)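 Rodent PK in male balb/c mice and male Wistar rats; plasma drug levels by LC-MS/MS. Mouse oral dosing at 20 mg/kg, with compounds given as a 0.5% methylcellulose/0.5% Tween 80 suspension or as solutions (PEG300/D5W, or ethanol/PEG300 with Solutol or D5W), depending on compound.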

[3] = Oral bioavailability in balb/c mouse at 20 mg/kg by liquid chromatography-tandem mass spectrometry; assay type: ADME, organism-based; details: in vivo; summary of the method: as §1
Cytochrome P450 3A4 = Cytochrome P450 3A4 (Homo sapiens, UniProt P08684); assay: Inhibition of CYP3A4 (unknown origin); assay type: ADME
[4] = Intrinsic clearance in mouse liver microsomes; assay type: ADME; details: read-out: CLH
Cytochrome P450 2C9 = Cytochrome P450 2C9 (Homo sapiens, UniProt P11712); assay: Inhibition of CYP2C9 (unknown origin); assay type: ADME
[5] = molecular target: Epidermal growth factor receptor (Homo sapiens, UniProt P00533, L858R/T790M); assay: Inhibition of EGFR L858R/T790M mutant phosphorylation in human patient derived H1975 cells incubated for 3 hrs by ELISA method; assay type: cell-based
[6] = Inhibition of EGFR E746 to A750 deletion mutant phosphorylation in human patient derived HCC827 cells incubated for 3 hrs by ELISA method; assay type: cell-based; details: HCC827, 3 h
Summary of the method: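 HCC827 cells plated at 7500/well in 5% FBS/RPMI and left overnight at 37 °C. Then 3 h with a 12-point compound dilution series, no EGF stimulation. Lysed in Triton/protease/phosphatase-inhibitor buffer. Phospho-EGFR (Y1173) read by sandwich ELISA: anti-EGFR capture, anti-phospho-EGFR, anti-rabbit-HRP, chemiluminescence. IC50 from at least duplicates.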

[7] = Aqueous solubility of the compound at pH 6.8; assay type: physicochemical
[8] = AUC in balb/c mouse at 20 mg/kg, po by liquid chromatography-tandem mass spectrometry; assay type: ADME, organism-based; details: in vivo; summary of the method: as §1
[9] = Glutathione reactivity assessed as GSH adduct formation incubated for 1 hr using 10 mM glutathione
Summary of the method: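 Compound incubated 1 h with 10 mM glutathione; GSH adduct formation measured.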

[10] = Intrinsic clearance in human liver microsomes; assay type: ADME; details: read-out: CLH
Cytochrome P450 2D6 = Cytochrome P450 2D6 (Homo sapiens, UniProt P10635); assay: Inhibition of CYP2D6 (unknown origin); assay type: ADME
[11] = molecular target: Epidermal growth factor receptor (Homo sapiens, UniProt P00533, L858R); assay: Inhibition of EGFR L858R mutant phosphorylation in human patient derived H3255 cells incubated for 3 hrs by ELISA method; assay type: cell-based
[12] = Drug metabolism in mouse liver microsomes assessed as oxidation at acrylate groups; assay type: ADME
[13] = Drug metabolism in rat liver microsomes assessed as oxidation at 7-methyl groups; assay type: ADME
[14] = Drug metabolism in mouse liver microsomes assessed as oxidation at 7-methyl groups; assay type: ADME
[15] = Drug metabolism in human liver microsomes assessed as oxidation at acrylate groups; assay type: ADME
[16] = Drug metabolism in human liver microsomes assessed as oxidation at 7-methyl groups; assay type: ADME
[17] = molecular target: Epidermal growth factor receptor (Homo sapiens, UniProt P00533); assay: Inhibition of wild type EGFR phosphorylation in human HaCaT cells incubated for 3 hrs by ELISA method; assay type: cell-based
[18] = Volume of distribution at steady state in dog at 1 mg/kg, iv by liquid chromatography-tandem mass spectrometry; assay type: ADME, organism-based, Canis lupus familiaris; details: in vivo, read-out: Vdss
[19] = Clearance in dog at 1 mg/kg, iv by liquid chromatography-tandem mass spectrometry; assay type: ADME, organism-based, Canis lupus familiaris; details: in vivo
[20] = Tmax in dog at 10 mg/kg, po by liquid chromatography-tandem mass spectrometry; assay type: ADME, organism-based, Canis lupus familiaris; details: in vivo
[21] = AUC in dog at 1 mg/kg, iv by liquid chromatography-tandem mass spectrometry; assay type: ADME, organism-based, Canis lupus familiaris; details: in vivo
[22] = Oral bioavailability in dog at 10 mg/kg by liquid chromatography-tandem mass spectrometry; assay type: ADME, organism-based, Canis lupus familiaris; details: in vivo
[23] = AUC in dog at 10 mg/kg, po by liquid chromatography-tandem mass spectrometry; assay type: ADME, organism-based, Canis lupus familiaris; details: in vivo
[24] = Cmax in dog at 10 mg/kg, po by liquid chromatography-tandem mass spectrometry; assay type: ADME, organism-based, Canis lupus familiaris; set-up: dose 10 mg/kg, route oral; details: in vivo
[25] = Mean residence time in dog at 1 mg/kg, iv by liquid chromatography-tandem mass spectrometry; assay type: ADME, organism-based, Canis lupus familiaris; details: in vivo

Epidermal growth factor receptor (Homo sapiens, UniProt P00533), sequence (P00533 whole entry): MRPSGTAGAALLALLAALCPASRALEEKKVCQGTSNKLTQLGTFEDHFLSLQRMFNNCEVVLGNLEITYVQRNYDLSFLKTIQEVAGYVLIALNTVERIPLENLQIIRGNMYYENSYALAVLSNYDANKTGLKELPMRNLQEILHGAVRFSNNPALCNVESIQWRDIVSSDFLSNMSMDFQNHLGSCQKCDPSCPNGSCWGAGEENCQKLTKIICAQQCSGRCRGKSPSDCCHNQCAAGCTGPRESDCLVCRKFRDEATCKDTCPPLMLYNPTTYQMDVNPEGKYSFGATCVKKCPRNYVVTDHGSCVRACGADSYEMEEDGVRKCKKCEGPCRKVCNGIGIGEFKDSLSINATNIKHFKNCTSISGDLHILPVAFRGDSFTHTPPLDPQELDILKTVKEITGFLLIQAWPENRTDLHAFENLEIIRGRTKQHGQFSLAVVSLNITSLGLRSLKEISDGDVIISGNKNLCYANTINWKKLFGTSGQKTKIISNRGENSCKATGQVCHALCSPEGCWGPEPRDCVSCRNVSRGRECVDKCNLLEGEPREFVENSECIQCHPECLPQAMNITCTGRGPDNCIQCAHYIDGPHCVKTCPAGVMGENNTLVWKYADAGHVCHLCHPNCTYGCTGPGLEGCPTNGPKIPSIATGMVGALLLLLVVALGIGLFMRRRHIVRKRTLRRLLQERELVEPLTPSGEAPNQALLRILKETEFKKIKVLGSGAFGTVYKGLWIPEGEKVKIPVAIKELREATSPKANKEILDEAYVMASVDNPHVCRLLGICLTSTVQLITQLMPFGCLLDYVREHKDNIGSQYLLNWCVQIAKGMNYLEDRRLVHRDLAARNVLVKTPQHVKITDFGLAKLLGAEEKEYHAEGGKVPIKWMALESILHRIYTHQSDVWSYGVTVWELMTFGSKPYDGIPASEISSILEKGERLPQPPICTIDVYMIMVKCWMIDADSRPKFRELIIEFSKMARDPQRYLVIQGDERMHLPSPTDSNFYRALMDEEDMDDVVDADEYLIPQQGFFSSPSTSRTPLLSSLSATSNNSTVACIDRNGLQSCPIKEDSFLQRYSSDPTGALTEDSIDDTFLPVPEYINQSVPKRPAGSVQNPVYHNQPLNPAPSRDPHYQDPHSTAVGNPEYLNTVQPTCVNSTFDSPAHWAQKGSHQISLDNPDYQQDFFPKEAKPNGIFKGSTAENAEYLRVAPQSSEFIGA
Epidermal growth factor receptor (Homo sapiens, UniProt P00533, L858R), sequence (P00533 25-1210 L858R limits assumed): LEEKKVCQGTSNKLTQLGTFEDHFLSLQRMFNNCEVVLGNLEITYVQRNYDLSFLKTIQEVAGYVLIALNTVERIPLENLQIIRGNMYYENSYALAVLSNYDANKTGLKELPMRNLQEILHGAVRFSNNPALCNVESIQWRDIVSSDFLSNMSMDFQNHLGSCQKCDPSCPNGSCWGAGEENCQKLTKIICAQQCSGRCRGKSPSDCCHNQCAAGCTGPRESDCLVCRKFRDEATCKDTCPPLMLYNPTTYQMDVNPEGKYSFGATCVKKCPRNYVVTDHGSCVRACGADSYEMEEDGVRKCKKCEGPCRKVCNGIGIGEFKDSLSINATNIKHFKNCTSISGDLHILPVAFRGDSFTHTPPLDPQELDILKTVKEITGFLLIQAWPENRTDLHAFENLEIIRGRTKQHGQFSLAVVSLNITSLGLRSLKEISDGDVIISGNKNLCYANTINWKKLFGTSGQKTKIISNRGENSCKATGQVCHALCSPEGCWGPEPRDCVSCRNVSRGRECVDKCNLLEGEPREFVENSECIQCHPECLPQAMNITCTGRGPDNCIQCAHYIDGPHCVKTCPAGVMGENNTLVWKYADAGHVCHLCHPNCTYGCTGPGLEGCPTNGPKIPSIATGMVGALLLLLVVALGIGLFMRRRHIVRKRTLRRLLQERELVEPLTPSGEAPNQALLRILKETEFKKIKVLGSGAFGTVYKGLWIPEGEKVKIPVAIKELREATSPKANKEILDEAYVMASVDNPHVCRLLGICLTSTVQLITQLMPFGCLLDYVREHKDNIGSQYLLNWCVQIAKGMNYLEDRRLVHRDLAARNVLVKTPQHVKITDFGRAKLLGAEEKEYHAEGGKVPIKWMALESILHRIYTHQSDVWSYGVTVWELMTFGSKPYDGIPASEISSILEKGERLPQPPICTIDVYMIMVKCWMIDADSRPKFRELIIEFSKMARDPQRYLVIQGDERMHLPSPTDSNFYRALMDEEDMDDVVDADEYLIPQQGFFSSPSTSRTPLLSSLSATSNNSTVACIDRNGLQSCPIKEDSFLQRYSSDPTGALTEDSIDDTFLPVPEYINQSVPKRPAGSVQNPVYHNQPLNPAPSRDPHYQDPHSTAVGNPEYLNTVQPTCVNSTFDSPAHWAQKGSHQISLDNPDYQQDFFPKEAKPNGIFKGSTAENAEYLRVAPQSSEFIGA
Cytochrome P450 2C9, sequence (P11712 whole entry): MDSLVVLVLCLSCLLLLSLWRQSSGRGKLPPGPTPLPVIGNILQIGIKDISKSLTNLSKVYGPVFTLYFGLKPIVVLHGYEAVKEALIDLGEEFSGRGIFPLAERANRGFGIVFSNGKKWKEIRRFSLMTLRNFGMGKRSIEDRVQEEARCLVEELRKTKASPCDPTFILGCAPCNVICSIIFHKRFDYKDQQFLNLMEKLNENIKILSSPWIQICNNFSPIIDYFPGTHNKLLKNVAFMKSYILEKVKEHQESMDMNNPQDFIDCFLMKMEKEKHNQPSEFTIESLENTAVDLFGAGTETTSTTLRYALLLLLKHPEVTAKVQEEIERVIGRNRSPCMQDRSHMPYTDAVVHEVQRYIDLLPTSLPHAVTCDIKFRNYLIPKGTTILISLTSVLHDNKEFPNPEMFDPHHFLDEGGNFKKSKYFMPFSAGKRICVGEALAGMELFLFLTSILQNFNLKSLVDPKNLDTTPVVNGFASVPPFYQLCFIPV
Cytochrome P450 3A4, sequence (P08684 whole entry): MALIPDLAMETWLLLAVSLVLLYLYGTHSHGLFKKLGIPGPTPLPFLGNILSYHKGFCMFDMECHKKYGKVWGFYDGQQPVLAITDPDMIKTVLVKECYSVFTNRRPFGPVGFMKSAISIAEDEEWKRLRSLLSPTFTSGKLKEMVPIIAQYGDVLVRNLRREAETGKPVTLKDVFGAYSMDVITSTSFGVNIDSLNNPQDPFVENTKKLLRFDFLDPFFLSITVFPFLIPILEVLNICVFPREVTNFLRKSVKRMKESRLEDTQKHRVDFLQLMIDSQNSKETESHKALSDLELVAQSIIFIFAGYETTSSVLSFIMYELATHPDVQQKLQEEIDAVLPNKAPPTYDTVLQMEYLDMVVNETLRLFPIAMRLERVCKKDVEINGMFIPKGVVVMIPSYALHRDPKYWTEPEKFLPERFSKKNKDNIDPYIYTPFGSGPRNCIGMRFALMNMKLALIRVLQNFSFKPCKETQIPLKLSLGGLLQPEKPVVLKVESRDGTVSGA
Cytochrome P450 2D6, sequence (P10635 whole entry): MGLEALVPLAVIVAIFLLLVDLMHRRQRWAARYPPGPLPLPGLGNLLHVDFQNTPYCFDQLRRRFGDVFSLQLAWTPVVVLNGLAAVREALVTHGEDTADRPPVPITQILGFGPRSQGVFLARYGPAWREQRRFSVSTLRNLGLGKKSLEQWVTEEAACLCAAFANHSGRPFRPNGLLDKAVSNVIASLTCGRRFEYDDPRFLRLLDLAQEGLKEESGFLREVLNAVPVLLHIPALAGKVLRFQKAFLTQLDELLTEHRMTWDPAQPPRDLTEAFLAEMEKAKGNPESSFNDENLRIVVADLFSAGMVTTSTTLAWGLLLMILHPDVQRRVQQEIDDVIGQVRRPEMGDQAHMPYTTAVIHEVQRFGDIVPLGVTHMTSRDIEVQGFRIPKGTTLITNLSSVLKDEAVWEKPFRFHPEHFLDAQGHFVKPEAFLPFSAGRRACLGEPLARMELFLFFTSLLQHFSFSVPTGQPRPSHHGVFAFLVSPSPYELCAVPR
Epidermal growth factor receptor (Homo sapiens, UniProt P00533, L858R/T790M), sequence (P00533 25-1210 T790M/L858R limits assumed): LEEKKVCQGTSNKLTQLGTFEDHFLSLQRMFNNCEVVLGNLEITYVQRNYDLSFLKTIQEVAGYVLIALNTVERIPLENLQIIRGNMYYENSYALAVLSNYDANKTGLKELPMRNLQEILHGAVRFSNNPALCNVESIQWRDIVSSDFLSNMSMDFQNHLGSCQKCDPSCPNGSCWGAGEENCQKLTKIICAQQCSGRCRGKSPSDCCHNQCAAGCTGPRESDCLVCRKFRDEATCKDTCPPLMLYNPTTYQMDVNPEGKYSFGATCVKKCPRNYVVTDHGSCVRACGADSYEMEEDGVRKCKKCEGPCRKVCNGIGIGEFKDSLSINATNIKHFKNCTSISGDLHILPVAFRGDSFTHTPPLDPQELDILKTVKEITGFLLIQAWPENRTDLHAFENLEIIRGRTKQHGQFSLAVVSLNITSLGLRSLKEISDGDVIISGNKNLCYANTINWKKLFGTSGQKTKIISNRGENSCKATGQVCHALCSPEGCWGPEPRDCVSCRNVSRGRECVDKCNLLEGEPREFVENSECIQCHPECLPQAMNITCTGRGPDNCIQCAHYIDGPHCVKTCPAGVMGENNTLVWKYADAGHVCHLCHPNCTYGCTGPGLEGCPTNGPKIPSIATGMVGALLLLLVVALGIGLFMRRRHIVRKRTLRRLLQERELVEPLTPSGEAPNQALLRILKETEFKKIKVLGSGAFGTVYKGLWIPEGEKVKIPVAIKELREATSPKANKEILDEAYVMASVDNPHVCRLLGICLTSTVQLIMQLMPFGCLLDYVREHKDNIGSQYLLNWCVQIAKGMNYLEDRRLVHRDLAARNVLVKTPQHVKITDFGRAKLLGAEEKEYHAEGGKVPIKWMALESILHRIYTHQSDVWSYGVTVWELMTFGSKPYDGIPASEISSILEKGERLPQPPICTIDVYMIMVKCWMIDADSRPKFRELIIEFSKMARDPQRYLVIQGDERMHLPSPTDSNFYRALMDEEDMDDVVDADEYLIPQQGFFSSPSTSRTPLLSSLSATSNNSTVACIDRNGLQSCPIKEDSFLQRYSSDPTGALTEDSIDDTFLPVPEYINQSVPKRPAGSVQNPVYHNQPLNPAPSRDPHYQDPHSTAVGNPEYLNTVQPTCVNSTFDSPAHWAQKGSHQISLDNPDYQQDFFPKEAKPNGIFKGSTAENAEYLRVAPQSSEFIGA

Drug metabolism [1]: Metabolite_Detected
clearance [2]: 54 mL/min/kg
bioavailability [3]: 6%
IC50 (Cytochrome P450 3A4): 3.5 µM
microsomal CLint [4]: 245 µL/min/mg
IC50 (Cytochrome P450 2C9): 3.4 µM
IC50 [5]: 1.39 nM
IC50 [6]: 3.93 nM
solubility [7]: < 2 µM
AUC [8]: 0.808 µM·h
microsomal CLint [10]: 83 µL/min/mg
IC50 (Cytochrome P450 2D6): > 25 µM
IC50 [11]: 14.8 nM
Drug metabolism [12]: Metabolite_Detected
Drug metabolism [13]: Metabolite_Detected
Drug metabolism [14]: Metabolite_Detected
Drug metabolism [15]: Metabolite_Detected
Drug metabolism [16]: Metabolite_Detected
IC50 [17]: 250 nM
SMILES: C=CC(=O)N1CCCC[C@@H](n2c(NC(=O)c3cccc(C(F)(F)F)c3)nc3cccc(C)c32)C1
Drug metabolism [9]: < 5%

Vd [18]: 35.2 L/kg
clearance [19]: 43.7 mL/min/kg
Tmax [20]: 2.3 h
AUC [21]: 0.783 µM·h
bioavailability [22]: 67%
AUC [23]: 5.23 µM·h
Cmax [24]: 435 nM
MRT [25]: 13.8 h
SMILES: Cc1cc(C(=O)Nc2nc3cccc(Cl)c3n2[C@@H]2CCCCN(C(=O)/C=C/CN(C)C)C2)ccn1.Cl
